How the values were obtained:
[1] = Toxicity against human KB/VCR cells assessed as inhibition of cell growth at 25 uM incubated for 72 hrs by sulforhodamine B assay; assay type: cell-based; details: read-out: GI
[2] = Multidrug resistance reversal activity in human KB/VCR cells assessed as reduction in vinblastine IC50 at 25 uM incubated for 72 hrs by sulforhodamine B assay relative to untreated control; assay type: functional
Summary of the method: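 KB/VCR cells seeded 24 h, then given vinblastine serial dilutions (0.125–1 μM) with or without 25 μM sample for 72 h at 37 °C, 5% CO2. Cells fixed in 10% TCA (4 °C, 1 h), stained 15 min with 0.4% SRB in 1% HOAc, dye dissolved in 10 mM Tris base, A510 read. Fold reversal = IC50 of drug alone / IC50 with sample.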

SMILES | inhibition at 72 h, 25 µM [1] [%] | Ratio IC50 [2]
CCCCC[C@H]1CCCCCCCCCC(=O)O[C@H]2[C@H](O[C@H]3[C@H](O1)O[C@H](C)[C@H](O)[C@@H]3OC(C)=O)O[C@@H](C)[C@H](O[C@@H]1O[C@@H](C)[C@H](O[C@@H]3O[C@@H](C)[C@H](OC(=O)[C@@H](C)CC)[C@@H](O)[C@H]3O)[C@@H](O[C@@H]3O[C@H](CO)[C@@H](O)[C@H](O)[C@H]3O)[C@H]1OC(=O)[C@@H](C)CC)[C@H]2O | 0.91 | 2.3
CCCCCCCC(=O)O[C@H]1[C@H](O[C@@H]2[C@@H](O)[C@H]3OC(=O)CCCCCCCCC[C@H](CCCCC)O[C@@H]4O[C@H](C)[C@H](OC(C)=O)[C@H](O)[C@H]4O[C@@H]3O[C@H]2C)O[C@@H](C)[C@H](O[C@@H]2O[C@@H](C)[C@H](OC(=O)[C@@H](C)CC)[C@@H](O)[C@H]2O)[C@H]1O[C@@H]1O[C@H](CO)[C@@H](O)[C@H](O)[C@H]1O | 93.8 | 
CCCCC[C@H]1CCCCCCCCCC(=O)O[C@H]2[C@H](O[C@H]3[C@H](O1)O[C@H](C)[C@H](OC(C)=O)[C@@H]3O)O[C@@H](C)[C@H](O[C@@H]1O[C@@H](C)[C@H](O[C@@H]3O[C@@H](C)[C@H](OC(=O)[C@@H](C)CC)[C@@H](O)[C@H]3O)[C@@H](O[C@@H]3O[C@H](CO)[C@@H](O)[C@H](O)[C@H]3O)[C@H]1OC(=O)[C@@H](C)CC)[C@H]2O | 97.8 | 
CCCCCCCCCC(=O)O[C@H]1[C@H](O[C@@H]2[C@@H](O)[C@H]3OC(=O)CCCCCCCCC[C@H](CCCCC)O[C@@H]4O[C@H](C)[C@H](OC(C)=O)[C@H](O)[C@H]4O[C@@H]3O[C@H]2C)O[C@@H](C)[C@H](O[C@@H]2O[C@@H](C)[C@H](OC(=O)[C@@H](C)CC)[C@@H](O)[C@H]2O)[C@H]1O[C@@H]1O[C@H](CO)[C@@H](O)[C@H](O)[C@H]1O | 96.6 | 
CCCCC[C@H]1CCCCCCCCCC(=O)O[C@H]2[C@@H](O)[C@H](O[C@H]3[C@H](O1)O[C@H](C)[C@H](O)[C@@H]3O)O[C@@H](C)[C@@H]2O[C@@H]1O[C@@H](C)[C@H](O[C@@H]2O[C@@H](C)[C@H](O)[C@@H](O)[C@H]2O)[C@@H](O[C@@H]2O[C@H](CO)[C@@H](O)[C@H](O)[C@H]2O)[C@H]1OC(=O)[C@@H](C)CC | -0.08 | 15.8
CCCCC[C@@H](CCCCCCCCCC(=O)OC)O[C@@H]1O[C@H](C)[C@H](O)[C@H](O)[C@H]1O[C@@H]1O[C@@H](C)[C@H](O[C@@H]2O[C@@H](C)[C@H](O[C@@H]3O[C@@H](C)[C@H](OC(=O)[C@@H](C)CC)[C@@H](O)[C@H]3O)[C@@H](O[C@@H]3O[C@H](CO)[C@@H](O)[C@H](O)[C@H]3O)[C@H]2O)[C@@H](O)[C@H]1O | 0.23 | 2.5
CCCCCCCCCC(=O)O[C@H]1[C@H](O[C@@H]2[C@@H](O)[C@H]3OC(=O)CCCCCCCCC[C@H](CCCCC)O[C@@H]4O[C@H](C)[C@H](O)[C@H](O)[C@H]4O[C@@H]3O[C@H]2C)O[C@@H](C)[C@H](O[C@@H]2O[C@@H](C)[C@H](OC(=O)[C@@H](C)CC)[C@@H](O)[C@H]2O)[C@H]1O[C@@H]1O[C@H](CO)[C@@H](O)[C@H](O)[C@H]1O | 96.7 | 
CCCCC[C@H]1CCCCCCCCCC(=O)O[C@H]2[C@@H](O)[C@H](O[C@H]3[C@H](O1)O[C@H](C)[C@H](O)[C@@H]3O)O[C@@H](C)[C@@H]2O[C@@H]1O[C@@H](C)[C@H](O[C@@H]2O[C@@H](C)[C@H](OC(=O)[C@@H](C)CC)[C@@H](OC(=O)/C=C/c3ccccc3)[C@H]2O)[C@@H](O[C@@H]2O[C@H](CO)[C@@H](O)[C@H](O)[C@H]2O)[C@H]1OC(=O)[C@@H](C)CC | 91.1 | 
CCCCC[C@H]1CCCCCCCCCC(=O)O[C@H]2[C@H](O[C@H]3[C@H](O1)O[C@H](C)[C@H](O)[C@@H]3O)O[C@@H](C)[C@H](O[C@@H]1O[C@@H](C)[C@H](O[C@@H]3O[C@@H](C)[C@H](OC(=O)[C@@H](C)CC)[C@@H](O)[C@H]3O)[C@@H](O[C@@H]3O[C@H](CO)[C@@H](O)[C@H](O)[C@H]3O)[C@H]1OC(=O)[C@@H](C)CC)[C@H]2O [MURUCOIDIN IV] | 97.5 | 
CCCCC[C@H]1CCCCCCCCCC(=O)O[C@H]2[C@@H](O)[C@H](O[C@H]3[C@H](O1)O[C@H](C)[C@H](O)[C@@H]3O)O[C@@H](C)[C@@H]2O[C@@H]1O[C@@H](C)[C@H](O[C@@H]2O[C@@H](C)[C@H](OC(=O)[C@@H](C)CC)[C@@H](O)[C@H]2O)[C@@H](O[C@@H]2O[C@H](CO)[C@@H](O)[C@H](O)[C@H]2O)[C@H]1OC(=O)[C@@H](C)CC [MURUCOIDIN V] | 7.72 | 142.5

Source: ChEMBL document CHEMBL3351612, “Merremins A-G, resin glycosides from Merremia hederacea with multidrug resistance reversal activity” (J Nat Prod, 2014)
